Data published in ChEMBL document CHEMBL3352075, “Discovery of potent 1H-imidazo[4,5-b]pyridine-based c-Met kinase inhibitors via mechanism-directed structural optimization” (Bioorg Med Chem Lett, 2015).
One block for each compound: values may come before it.

Legend:
[1] = target: Insulin-like growth factor 1 receptor (Homo sapiens) (UniProt P08069); test: Inhibition of IGF1R (unknown origin) at 1 uM by ELISA method
Method in brief: (§1)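 Kinase profiling by ELISA kinase assay across a panel of tyrosine kinases, each tested at a single 1.0 µM compound concentration. Read-out is percent inhibition rate.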

[2] = Antiproliferative activity against human EBC1 cells after 72 hrs by sulforhodamine B assay; conditions: EBC-1, 72 h
[3] = target: Vascular endothelial growth factor receptor 1 (Homo sapiens) (UniProt P17948); test: Inhibition of FLT1 (unknown origin) at 1 uM by ELISA method; method in brief: as §1
[4] = target: Platelet-derived growth factor receptor alpha (Homo sapiens) (UniProt P16234); test: Inhibition of PDGFRalpha (unknown origin) at 1 uM by ELISA method; method in brief: as §1
[5] = target: Hepatocyte growth factor receptor (Homo sapiens, UniProt P08581); test: Inhibition of recombinant c-Met (unknown origin) using poly (Glu,Tyr)4:1 substrate incubated for 60 mins by ELISA method
[6] = target: Fibroblast growth factor receptor 1 (Homo sapiens) (UniProt P11362); conditions: 10 nM
[7] = target: Macrophage-stimulating protein receptor (Homo sapiens) (UniProt Q04912); test: Inhibition of RON (unknown origin) at 0.1 uM by ELISA method
[8] = target: Tyrosine-protein kinase receptor UFO (Homo sapiens) (UniProt P30530); test: Inhibition of AXL (unknown origin) at 0.1 uM by ELISA method
[9] = target: Macrophage-stimulating protein receptor (Homo sapiens) (UniProt Q04912); test: Inhibition of RON (unknown origin) at 1 uM by ELISA method; method in brief: as §1
[10] = target: Tyrosine-protein kinase receptor UFO (Homo sapiens) (UniProt P30530); test: Inhibition of AXL (unknown origin) at 1 uM by ELISA method; method in brief: as §1
[11] = target: Fibroblast growth factor receptor 1 (Homo sapiens) (UniProt P11362); test: Inhibition of FGFR1 (unknown origin) at 1 uM by ELISA method; method in brief: as §1
[12] = target: Fibroblast growth factor receptor 2 (Homo sapiens) (UniProt P21802); test: Inhibition of FGFR2 (unknown origin) at 1 uM by ELISA method; method in brief: as §1
[13] = target: ALK tyrosine kinase receptor (Homo sapiens) (UniProt Q9UM73); test: Inhibition of ALK (unknown origin) at 1 uM by ELISA method; method in brief: as §1
[14] = target: Platelet-derived growth factor receptor beta (Homo sapiens) (UniProt P09619); test: Inhibition of PDGFRbeta (unknown origin) at 1 uM by ELISA method; method in brief: as §1
[15] = target: Receptor tyrosine-protein kinase erbB-4 (Homo sapiens) (UniProt Q15303); test: Inhibition of ErbB4 (unknown origin) at 1 uM by ELISA method; method in brief: as §1
[16] = target: Vascular endothelial growth factor receptor 2 (Homo sapiens) (UniProt P35968); conditions: at 1 µM
[17] = target: Proto-oncogene tyrosine-protein kinase Src (Homo sapiens) (UniProt P12931); conditions: at 1 µM
[18] = target: Tyrosine-protein kinase ABL1 (Homo sapiens) (UniProt P00519); conditions: at 1 µM

Macrophage-stimulating protein receptor (Homo sapiens), sequence (Q04912 25-304 limits assumed): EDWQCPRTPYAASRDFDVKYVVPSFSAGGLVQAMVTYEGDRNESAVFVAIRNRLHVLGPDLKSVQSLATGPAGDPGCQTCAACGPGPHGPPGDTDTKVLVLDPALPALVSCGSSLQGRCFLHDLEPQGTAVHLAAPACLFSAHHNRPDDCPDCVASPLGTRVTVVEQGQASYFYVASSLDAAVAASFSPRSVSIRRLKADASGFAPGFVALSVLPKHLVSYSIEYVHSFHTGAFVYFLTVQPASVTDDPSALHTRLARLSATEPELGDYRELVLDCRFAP
Macrophage-stimulating protein receptor (Homo sapiens), sequence (Q04912 310-1400 limits assumed): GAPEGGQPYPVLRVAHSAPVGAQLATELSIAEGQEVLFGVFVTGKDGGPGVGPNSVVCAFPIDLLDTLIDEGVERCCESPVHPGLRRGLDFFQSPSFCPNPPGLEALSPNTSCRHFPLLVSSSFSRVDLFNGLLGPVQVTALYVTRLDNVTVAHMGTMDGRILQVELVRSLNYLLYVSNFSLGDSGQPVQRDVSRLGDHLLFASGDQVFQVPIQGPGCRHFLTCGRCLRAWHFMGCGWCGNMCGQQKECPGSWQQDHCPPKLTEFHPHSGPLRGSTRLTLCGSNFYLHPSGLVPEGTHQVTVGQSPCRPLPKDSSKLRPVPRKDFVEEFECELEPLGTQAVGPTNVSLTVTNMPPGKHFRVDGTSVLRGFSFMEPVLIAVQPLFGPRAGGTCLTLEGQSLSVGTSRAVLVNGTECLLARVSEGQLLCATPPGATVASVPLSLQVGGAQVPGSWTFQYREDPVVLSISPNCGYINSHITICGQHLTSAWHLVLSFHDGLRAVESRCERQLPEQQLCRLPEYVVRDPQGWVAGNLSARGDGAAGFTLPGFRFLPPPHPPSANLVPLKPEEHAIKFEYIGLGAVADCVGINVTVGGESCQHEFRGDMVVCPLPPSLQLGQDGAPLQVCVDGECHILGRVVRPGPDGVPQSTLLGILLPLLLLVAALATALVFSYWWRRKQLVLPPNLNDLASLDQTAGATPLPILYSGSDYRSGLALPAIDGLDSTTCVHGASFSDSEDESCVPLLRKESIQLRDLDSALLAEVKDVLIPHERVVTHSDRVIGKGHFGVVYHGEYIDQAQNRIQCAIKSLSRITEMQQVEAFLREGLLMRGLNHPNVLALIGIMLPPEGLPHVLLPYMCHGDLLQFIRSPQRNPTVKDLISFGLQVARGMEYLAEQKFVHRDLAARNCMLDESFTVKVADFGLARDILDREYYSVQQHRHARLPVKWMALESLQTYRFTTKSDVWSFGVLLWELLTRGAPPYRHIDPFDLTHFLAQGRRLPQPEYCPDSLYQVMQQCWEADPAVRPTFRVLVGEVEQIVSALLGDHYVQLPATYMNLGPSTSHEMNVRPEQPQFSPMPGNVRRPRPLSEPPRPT
Platelet-derived growth factor receptor alpha (Homo sapiens), sequence (P16234 whole entry): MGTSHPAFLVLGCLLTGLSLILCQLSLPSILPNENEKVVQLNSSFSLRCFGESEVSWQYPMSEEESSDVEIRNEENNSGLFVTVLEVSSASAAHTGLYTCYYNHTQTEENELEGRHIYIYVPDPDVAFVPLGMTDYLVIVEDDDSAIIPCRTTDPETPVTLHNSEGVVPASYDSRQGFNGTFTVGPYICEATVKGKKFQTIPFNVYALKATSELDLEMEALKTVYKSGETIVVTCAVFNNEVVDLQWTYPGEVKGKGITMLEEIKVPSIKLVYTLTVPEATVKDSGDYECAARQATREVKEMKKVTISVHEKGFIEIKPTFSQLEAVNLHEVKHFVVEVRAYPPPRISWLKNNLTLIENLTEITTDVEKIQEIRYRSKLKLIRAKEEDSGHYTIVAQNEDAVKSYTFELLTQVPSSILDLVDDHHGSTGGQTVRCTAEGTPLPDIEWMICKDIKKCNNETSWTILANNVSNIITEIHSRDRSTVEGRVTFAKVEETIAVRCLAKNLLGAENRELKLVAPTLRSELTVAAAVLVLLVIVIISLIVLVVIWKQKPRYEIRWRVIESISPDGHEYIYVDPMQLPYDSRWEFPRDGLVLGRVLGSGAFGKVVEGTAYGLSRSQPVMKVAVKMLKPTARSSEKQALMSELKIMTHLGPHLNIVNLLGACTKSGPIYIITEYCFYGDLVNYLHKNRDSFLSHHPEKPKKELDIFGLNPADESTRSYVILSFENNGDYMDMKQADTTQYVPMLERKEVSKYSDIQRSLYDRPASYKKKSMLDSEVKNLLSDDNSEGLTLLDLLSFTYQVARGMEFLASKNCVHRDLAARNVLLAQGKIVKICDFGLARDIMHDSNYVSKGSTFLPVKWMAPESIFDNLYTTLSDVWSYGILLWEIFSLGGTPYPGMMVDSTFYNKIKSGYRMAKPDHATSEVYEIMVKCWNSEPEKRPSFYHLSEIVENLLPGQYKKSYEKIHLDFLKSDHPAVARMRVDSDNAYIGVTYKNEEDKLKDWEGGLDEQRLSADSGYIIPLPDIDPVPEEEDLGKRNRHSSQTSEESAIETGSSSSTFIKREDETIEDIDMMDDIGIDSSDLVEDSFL
Insulin-like growth factor 1 receptor (Homo sapiens), sequence (P08069 31-736 limits assumed): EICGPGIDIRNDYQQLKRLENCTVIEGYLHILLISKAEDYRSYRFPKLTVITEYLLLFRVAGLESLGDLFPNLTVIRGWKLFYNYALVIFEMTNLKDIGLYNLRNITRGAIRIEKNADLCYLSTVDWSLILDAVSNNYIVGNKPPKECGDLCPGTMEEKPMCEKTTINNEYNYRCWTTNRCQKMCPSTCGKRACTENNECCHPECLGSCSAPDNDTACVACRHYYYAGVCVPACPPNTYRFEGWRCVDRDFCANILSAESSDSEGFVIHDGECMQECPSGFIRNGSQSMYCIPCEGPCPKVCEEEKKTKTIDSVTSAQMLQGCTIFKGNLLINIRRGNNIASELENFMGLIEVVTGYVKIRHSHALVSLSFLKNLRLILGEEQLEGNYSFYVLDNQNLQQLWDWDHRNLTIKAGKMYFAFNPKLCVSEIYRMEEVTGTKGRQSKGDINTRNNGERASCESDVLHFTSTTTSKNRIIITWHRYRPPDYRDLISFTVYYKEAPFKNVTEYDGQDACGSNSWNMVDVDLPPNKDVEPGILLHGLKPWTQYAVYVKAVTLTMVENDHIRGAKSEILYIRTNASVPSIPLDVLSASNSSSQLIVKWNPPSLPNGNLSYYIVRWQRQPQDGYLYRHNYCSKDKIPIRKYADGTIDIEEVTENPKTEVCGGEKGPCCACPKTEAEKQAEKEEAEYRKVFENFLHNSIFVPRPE
Insulin-like growth factor 1 receptor (Homo sapiens), sequence (P08069 741-1367 limits assumed): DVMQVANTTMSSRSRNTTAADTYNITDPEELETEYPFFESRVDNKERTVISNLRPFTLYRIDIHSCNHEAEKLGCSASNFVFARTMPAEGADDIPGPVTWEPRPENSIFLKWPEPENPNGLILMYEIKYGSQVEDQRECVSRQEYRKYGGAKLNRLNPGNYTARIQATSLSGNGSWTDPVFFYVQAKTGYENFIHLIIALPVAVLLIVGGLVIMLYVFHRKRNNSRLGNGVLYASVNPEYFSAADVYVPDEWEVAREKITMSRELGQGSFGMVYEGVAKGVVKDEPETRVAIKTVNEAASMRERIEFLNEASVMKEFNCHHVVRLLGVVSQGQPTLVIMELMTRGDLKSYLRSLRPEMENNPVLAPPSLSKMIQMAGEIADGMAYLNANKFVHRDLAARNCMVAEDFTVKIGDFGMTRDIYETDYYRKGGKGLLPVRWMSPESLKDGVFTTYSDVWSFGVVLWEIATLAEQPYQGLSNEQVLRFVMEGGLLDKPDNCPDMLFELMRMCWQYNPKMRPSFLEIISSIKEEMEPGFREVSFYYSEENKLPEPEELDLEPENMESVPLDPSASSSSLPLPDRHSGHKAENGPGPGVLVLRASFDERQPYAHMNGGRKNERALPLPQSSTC
Fibroblast growth factor receptor 1 (Homo sapiens), sequence (P11362 22-822 limits assumed): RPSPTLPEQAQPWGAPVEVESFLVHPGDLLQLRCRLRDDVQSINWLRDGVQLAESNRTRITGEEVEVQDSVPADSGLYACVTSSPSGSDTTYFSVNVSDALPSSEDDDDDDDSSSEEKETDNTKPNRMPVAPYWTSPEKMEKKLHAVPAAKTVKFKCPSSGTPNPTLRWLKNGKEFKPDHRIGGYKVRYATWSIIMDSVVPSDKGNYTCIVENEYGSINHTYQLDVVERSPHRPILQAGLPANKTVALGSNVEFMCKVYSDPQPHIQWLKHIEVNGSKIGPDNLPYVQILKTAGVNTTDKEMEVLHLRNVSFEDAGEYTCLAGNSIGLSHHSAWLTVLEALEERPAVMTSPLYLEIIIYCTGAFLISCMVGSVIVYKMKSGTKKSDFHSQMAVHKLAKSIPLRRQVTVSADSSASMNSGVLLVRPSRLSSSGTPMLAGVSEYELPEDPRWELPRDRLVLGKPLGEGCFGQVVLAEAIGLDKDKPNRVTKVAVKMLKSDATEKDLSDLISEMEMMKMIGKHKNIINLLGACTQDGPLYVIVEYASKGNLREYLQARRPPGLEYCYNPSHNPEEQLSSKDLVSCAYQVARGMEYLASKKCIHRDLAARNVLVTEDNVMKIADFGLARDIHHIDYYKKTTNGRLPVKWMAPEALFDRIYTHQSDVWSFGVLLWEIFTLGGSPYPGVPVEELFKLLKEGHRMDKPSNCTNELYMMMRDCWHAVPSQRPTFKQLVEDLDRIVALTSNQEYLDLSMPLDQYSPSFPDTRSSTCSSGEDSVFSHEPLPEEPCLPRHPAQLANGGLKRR

Compound: CN1CCC(Cn2c(=O)[nH]c3c4ncccc4c(Oc4ccc(NC(=O)c5cccn(-c6ccc(F)cc6)c5=O)cc4F)nc32)CC1
IC50 [2]: 19.8 µM

Compound: O=C(Nc1ccc(Oc2nc3c([nH]c(=O)n3Cc3ccc(O)cc3)c3ncccc23)c(F)c1)c1cccn(-c2ccc(F)cc2)c1=O
IC50 [2]: > 50 µM

Compound: Nc1nccc(Oc2ccc(NC(=O)C3(C(=O)Nc4ccc(F)cc4)CC3)cc2F)c1NCC(=O)O
IC50 [2]: < 10 µM

Compound: Nc1c(Oc2ccc(NC(=O)C3(C(=O)Nc4ccc(F)cc4)CC3)cc2F)ccnc1NC(=O)CCl
IC50 [2]: < 10 µM

Compound: CCN(CC)CCNC(=O)c1c(C)[nH]c(/C=C2\C(=O)Nc3ccc(F)cc32)c1C
inhibition [3]: 66.6%
inhibition [4]: 68.4%

Compound: O=C(Nc1ccc(Oc2nc3c([nH]c(=O)n3CCN3CCNCC3)c3ncccc23)c(F)c1)c1cccn(-c2ccc(F)cc2)c1=O
IC50 [2]: > 50 µM

Continued, in another order:

inhibition [1]: 56.6%
Compound: Nc1ncnc2c1c(-c1cccc(OCc3ccccc3)c1)cn2C1CC(CN2CCC2)C1 (stereo not drawn)

IC50 [5]: 0.26 µM
Compound: O=C(Nc1ccc(F)cc1)C1(C(=O)Nc2ccc(Oc3ccnc4c3nc3n4CCCC3)c(F)c2)CC1
IC50 [2]: > 10 µM

inhibition [6]: 95.1%
Compound: COc1cc(CCc2cc(NC(=O)c3ccc(N4C[C@@H](C)N[C@@H](C)C4)cc3)n[nH]2)cc(OC)c1

inhibition [7]: 100%
inhibition [8]: 100%
Compound: COc1cc2nccc(Oc3ccc(NC(=O)C4(C(=O)Nc5ccc(F)cc5)CC4)cc3)c2cc1OC

IC50 [5]: 0.209 µM
inhibition [9]: 43.2%
inhibition [10]: 41.6%
inhibition [11]: 7.4%
inhibition [12]: 37.2%
inhibition [13]: 2.5%
inhibition [3]: 13.3%
inhibition [1]: 33.6%
inhibition [4]: 22.6%
inhibition [14]: 0%
inhibition [15]: 24.3%
inhibition [16]: 0%
inhibition [17]: 0%
inhibition [18]: 0%
Compound: O=C(Nc1ccc(F)cc1)C1(C(=O)Nc2ccc(Oc3ccnc4[nH]c(=O)[nH]c34)c(F)c2)CC1
IC50 [2]: 0.24 µM
